Assay results published in PMC4832855 (Cancer Science, 2016).
“And” between values parts separate entries of the source, which are not always exact repeats. Equal entries are not always repeated.

Columns and labels:
[1] = system: patients with advanced solid tumors; assay: Phase I first-in-human study: safety, tolerability, DLT, MTD; assay type: in vivo
In short: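 Open-label 3+3 dose-escalation/de-escalation; oral once-daily dosing under overnight fasting for 28 days, 1-week observation, then continuous; AEs graded by CTCAE v3.0 with attribution; DLTs included grade 3 fasting hyperglycemia, grade 3 non-fasting hyperglycemia >4 h, grade 4 hyperglycemia, grade ≥2 cardiac toxicity, other grade ≥3 non-hematologic events, grade 4 neutropenia >7 days, grade 4 thrombocytopenia.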

[2] = Phase I first-in-human study: pharmacokinetics; assay type: in vivo; conditions: for half-life / concentration at 1 day / concentration at 28 day / Cmax / Tmax / Vd/F: human, plasma; for Cmax: C max; for Tmax: T max; for Vd/F: VZ/F
[3] = po, 37.5 mg/day, patients, oral 37.5 mg/day, Day 1 (n = 7), mean ± SD
[4] = po, 37.5 mg/day, patients, oral 37.5 mg/day, Day 28 (n = 5), mean ± SD
[5] = patients, oral 37.5 mg/day, Day 28 (n = 5), mean ± SD
[6] = patients, oral 50 mg/day, Day 28 (n = 4), mean ± SD

In the case of `Cc1ccsc1C(=O)Nc1cc(CN2CCN(C(=O)CO)CC2)ccc1/C=C/c1n[nH]c2ccccc12` [KW‐2450], the “Nausea, treatment‐related, Grade 1–2” value ([1]; 50 mg/day (n = 6)) is reported as 4 (66.7) No. of patients (%), the “Nausea, treatment‐related, Grade 3” value ([1]; 50 mg/day (n = 6)) is reported as 0 (0.0) No. of patients (%) and the “Pain, treatment‐related, Grade 1–2” value ([1]; 50 mg/day (n = 6)) is reported as 2 (33.3) No. of patients (%). For the same compound, the “Pain, treatment‐related, Grade 3” value ([1]; 50 mg/day (n = 6)) was 0 (0.0) No. of patients (%), the “Rash, treatment‐related, Grade 1–2” value ([1]; 50 mg/day (n = 6)) was 0 (0.0) No. of patients (%) and the “Rash, treatment‐related, Grade 3” value ([1]; 50 mg/day (n = 6)) was 0 (0.0) No. of patients (%). The “Vomiting, treatment‐related, Grade 1–2” value ([1]; 50 mg/day (n = 6)) was 1 (16.7) No. of patients (%), the “Vomiting, treatment‐related, Grade 3” value ([1]; 50 mg/day (n = 6)) was 0 (0.0) No. of patients (%) and the “Patients with dose‐limiting toxicity” value ([1]; 50 mg/day, two of six patients, grade 3 non‐fasting hyperglycemia) was 33.3%. For the same compound, the “Anorexia, treatment‐related, Grade 1–2” value ([1]; Total (n = 13)) was 2 (15.4) No. of patients (%), the “Anorexia, treatment‐related, Grade 3” value ([1]; Total (n = 13)) was 0 (0.0) No. of patients (%) and the “Constipation, treatment‐related, Grade 1–2” value ([1]; Total (n = 13)) was 2 (15.4) No. of patients (%). For the same compound, the “Constipation, treatment‐related, Grade 3” value ([1]; Total (n = 13)) was 0 (0.0) No. of patients (%), the “Decreased appetite, treatment‐related, Grade 1–2” value ([1]; Total (n = 13)) was 3 (23.1) No. of patients (%) and the “Decreased appetite, treatment‐related, Grade 3” value ([1]; Total (n = 13)) was 0 (0.0) No. of patients (%). The “Diarrhea, treatment‐related, Grade 1–2” value ([1]; Total (n = 13)) was 2 (15.4) No. of patients (%), the “Diarrhea, treatment‐related, Grade 3” value ([1]; Total (n = 13)) was 0 (0.0) No. of patients (%) and the “Dizziness, treatment‐related, Grade 1–2” value ([1]; Total (n = 13)) was 3 (23.1) No. of patients (%). The “Dizziness, treatment‐related, Grade 3” value ([1]; Total (n = 13)) was 0 (0.0) No. of patients (%), the “Fatigue, treatment‐related, Grade 1–2” value ([1]; Total (n = 13)) was 8 (61.5) No. of patients (%) and the “Fatigue, treatment‐related, Grade 3” value ([1]; Total (n = 13)) was 0 (0.0) No. of patients (%). For the same compound, the “Hyperglycemia, treatment‐related, Grade 1–2” value ([1]; Total (n = 13)) was 3 (23.1) No. of patients (%), the “Hyperglycemia, treatment‐related, Grade 3” value ([1]; Total (n = 13)) was 2 (15.4) No. of patients (%) and the “Mucosal inflammation, treatment‐related, Grade 1–2” value ([1]; Total (n = 13)) was 2 (15.4) No. of patients (%). For the same compound, the “Mucosal inflammation, treatment‐related, Grade 3” value ([1]; Total (n = 13)) was 0 (0.0) No. of patients (%), the “Nausea, treatment‐related, Grade 1–2” value ([1]; Total (n = 13)) was 6 (46.2) No. of patients (%) and the “Nausea, treatment‐related, Grade 3” value ([1]; Total (n = 13)) was 0 (0.0) No. of patients (%). For the same compound, the “Pain, treatment‐related, Grade 1–2” value ([1]; Total (n = 13)) was 2 (15.4) No. of patients (%), the “Pain, treatment‐related, Grade 3” value ([1]; Total (n = 13)) was 0 (0.0) No. of patients (%) and the “Vomiting, treatment‐related, Grade 1–2” value ([1]; Total (n = 13)) was 2 (15.4) No. of patients (%). For the same compound, the “Vomiting, treatment‐related, Grade 3” value ([1]; Total (n = 13)) was 0 (0.0) No. of patients (%), the “Maximum tolerated dose (MTD)” value ([1]; once daily orally, continuous) was 37.5 mg and the “Recommended phase II dose (RP2D)” value ([1]; oral, once daily) was 37.5 mg/day. For the same compound, the half-life ([2]; oral, 50 mg, Mean elimination half‐life, range across dose levels and day measured, patients, 37.5 and 50 mg, days 1 and 28) was 9.74 to 13 h, the concentration at 1 day ([2]; po, 37.5 mg/day) was 608 ng/mL and the concentration at 28 day ([2]; po, 37.5 mg/day) was 890 ng/mL. It also gave a Cmax [2, 3] of 2330 ± 921 ng/mL, a Cmax [2, 4] of 2370 ± 1010 ng/mL and a Tmax [2, 3] of 2.29 ± 0.95 h. For the same compound, the Tmax [2, 4] was 1.99 ± 1.22 h, the Vd/F ([2]; po, 37.5 mg/day, patients, oral 37.5 mg/day, Day 1, n = 5, mean ± SD) was 19.6 ± 2.91 L and the Vd/F ([2]; po, 37.5 mg/day, patients, oral 37.5 mg/day, Day 28, n = 4, mean ± SD) was 23.7 ± 3.89 L. For the same compound, the half-life ([2]; po, 37.5 mg/day, t 1/2, patients, oral 37.5 mg/day, Day 1, n = 5, mean ± SD) was 10.1 ± 3.08 h, the half-life ([2]; po, 37.5 mg/day, t 1/2, patients, oral 37.5 mg/day, Day 28, n = 4, mean ± SD) was 9.74 ± 2.69 h and the concentration at 1 day ([2]; po, 50 mg/day) was 671 ng/mL. For the same compound, the concentration at 28 day ([2]; po, 50 mg/day) was 701 ng/mL, the “Mean maximum plasma concentration, molar equivalent” value ([2]; patients, 37.5 mg/day, days 1 and 28) was 3385 to 3440 nmol/L and the “Mean elimination half‐life, range across dose levels and day measured” value ([2]; patients, 37.5 and 50 mg, days 1 and 28) was 10 to 13 h. The “C min (trough plasma concentration)” value ([2]; patients, oral 37.5 mg/day, Day 1 (n = 7), mean ± SD) was 608 ± 679 ng/mL, the CL/F ([2]; patients, oral 37.5 mg/day, Day 1, n = 5, mean ± SD) was 1.45 ± 0.53 L/h and the “C min (trough plasma concentration)” value [2, 5] was 890 ± 1173 ng/mL. The CL/F [2, 5] was 1.56 ± 0.88 L/h, the “R, accumulation ratio (AUC0–24 on day 28/AUC0–24 on day 1)” value [2, 5] was 1.57 and 1.57 ± 0.80 and the “C min (trough plasma concentration)” value ([2]; patients, oral 50 mg/day, Day 1 (n = 6), mean ± SD) was 671 ± 517 ng/mL. The CL/F ([2]; patients, oral 50 mg/day, Day 1, n = 5, mean ± SD) was 1.48 ± 0.97 L/h, the “C min (trough plasma concentration)” value [2, 6] was 701 ± 462 ng/mL and the CL/F [2, 6] was 1.69 ± 0.47 L/h. The “R, accumulation ratio (AUC0–24 on day 28/AUC0–24 on day 1)” value [2, 6] was 1.27 and 1.27 ± 0.37.
